Measured values as given in paper PMC8204304 (ACS Infectious Diseases, 2021).
Like-named read-outs stand apart in the source and are kept apart here.

What was measured:
[1] = test system: Dd2; settings: read-out: Dd2 IC50; cited from earlier work
[2] = test system: NF54; experiment: 72 h [3H]hypoxanthine incorporation assay, NF54; format: cell-based; settings: Plasmodium falciparum
In short: (§1)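 Asexual Pf strains were tested in a modified [3H]-hypoxanthine incorporation assay. Drug-resistant laboratory strains were compared with the drug-sensitive NF54 strain. IC50s came from linear interpolation.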

[3] = test system: Dd2; experiment: 72 h [3H]hypoxanthine incorporation assay, Dd2; format: cell-based; settings: Plasmodium falciparum
[4] = test system: K1; experiment: 72 h [3H]hypoxanthine incorporation assay, K1; format: cell-based; settings: Plasmodium falciparum
In short: as §1

[5] = test system: 7G8; experiment: 72 h [3H]hypoxanthine incorporation assay, 7G8; format: cell-based; settings: Plasmodium falciparum
In short: as §1

[6] = test system: TM90C2b; experiment: 72 h [3H]hypoxanthine incorporation assay, TM90C2b; format: cell-based; settings: Plasmodium falciparum
In short: as §1

[7] = test system: Cam3.I; experiment: 72 h [3H]hypoxanthine incorporation assay, Cam3.I; format: cell-based; settings: Plasmodium falciparum
In short: as §1

[8] = test system: Pf parasites; experiment: Minimum inoculum resistance; format: cell-based, Plasmodium falciparum
In short: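 Pf cultures were selected at constant pressure of 3 × IC50 in two groups. The lower-inoculum group used 24 wells. The higher group started at 2 × 10^7 parasites in triplicate, covering 2 × 10^7 to 6 × 10^7. Wells were monitored for day of recrudescence. MIR = total inoculum divided by the number of recrudescent wells. A DHODH inhibitor served as positive control. Resistant clones were whole-genome sequenced.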

Compound | IC50 [1] [nM] | IC50 [2] [nM] | IC50 [3] [nM] | IC50 [4] [nM] | IC50 [5] [nM] | IC50 [6] [nM] | IC50 [7] [nM] | minimum inoculum resistance (MIR) ([8]; selection pressure 3 × IC50, parasites) | day of recrudescence ([8]; starting inoculum 2 × 10^5 parasites, 24 replicates) | day of recrudescence ([8]; starting inoculum 2 × 10^7 parasites, triplicate) [days]
O=C(NC1Cc2ccccc2C1)c1nccnc1NC(=O)N1CCCCC1 [N-(2,3-dihydro-1H-inden-2-yl)-3-(piperidine-1-carboxamido)pyrazine-2-carboxamide] | 63 |  |  |  |  |  |  |  |  | 
C[C@H]1[C@H](OC(=O)CCC(=O)O)O[C@@H]2O[C@@]3(C)CC[C@H]4[C@H](C)CC[C@@H]1[C@@]24OO3 [artesunate] |  | 4 | 6 | 2 | 2 | 5 | 11 |  |  | 
Cc1cc(Nc2ccc(S(F)(F)(F)(F)F)cc2)n2nc(C(C)(F)F)nc2n1 [DSM265] |  |  |  |  |  |  |  | 2 × 10^7 | never recrudesced | 25
CCN(CC)CCCC(C)Nc1ccnc2cc(Cl)ccc12 (stereo not shown) [chloroquine] |  | 8 | 157 | 202 | 79 | 135 | 180 |  |  | 
